From PubChem
Sampled rows, rich in hits. Any-hit rate of the full collection: about 1.8%.
NR1D1 modulator – modulators of Rev-erb alpha DNA binding, primary screen, biochemical, FITC-DNA, fluorescence polarization, uHTS; 370,000 compounds, 0.79% hits; Nuclear receptor subfamily 1 group D member 1 (Homo sapiens), P20393; Rev-erbα–FITC-DNA binding, 90 min; activity, % at 10 µM;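 active = activity above about 14%, limit read from the data; passing the limit was not always enough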;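 note: 0% = DMSO wells with 35 nM protein and 100% = DMSO wells with 750 nM protein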
Target sequence (P20393 whole entry, looked up): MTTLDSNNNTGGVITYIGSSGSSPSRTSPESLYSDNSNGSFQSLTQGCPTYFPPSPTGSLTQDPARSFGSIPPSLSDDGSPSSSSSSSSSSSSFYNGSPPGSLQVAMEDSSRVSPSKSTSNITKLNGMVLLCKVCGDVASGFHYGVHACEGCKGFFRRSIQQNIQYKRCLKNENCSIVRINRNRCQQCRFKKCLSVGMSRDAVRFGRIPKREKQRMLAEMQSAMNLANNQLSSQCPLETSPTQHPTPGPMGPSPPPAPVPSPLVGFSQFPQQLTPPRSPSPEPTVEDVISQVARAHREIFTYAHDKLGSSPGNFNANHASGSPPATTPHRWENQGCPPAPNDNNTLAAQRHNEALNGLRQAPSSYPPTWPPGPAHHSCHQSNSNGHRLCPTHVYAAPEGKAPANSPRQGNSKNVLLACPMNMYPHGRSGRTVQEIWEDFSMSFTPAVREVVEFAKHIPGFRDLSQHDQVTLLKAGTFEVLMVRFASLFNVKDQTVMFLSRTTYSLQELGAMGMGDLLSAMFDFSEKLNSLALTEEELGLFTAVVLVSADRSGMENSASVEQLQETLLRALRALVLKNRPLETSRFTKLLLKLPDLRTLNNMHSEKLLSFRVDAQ
PG9 binder – binders of HIV-1 gp120 antibody PG9, primary screen, biochemical, TR-FRET; TR-FRET gp120-PG9 antibody binding; AID 624416, 2012; inhibition, % at 6.7 µM; 360,000 compounds, 0.43% hits; in the data active = inhibition above about 8.5%
NR2E3 ag-1 – NR2E3 agonists in two-hybrid cells, primary screen, cell-based, luminescence, CHO-S, Gal4-NCOR/VP16-NR2E3; 360,000 compounds, 0.35% hits; inhibition of corepressor binding, % at 3.98 µM; Photoreceptor-specific nuclear receptor (Homo sapiens), Q9Y5X4; AID 602229, 2012; luciferase;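 active = inhibition above the mean of all tested compounds plus 3 SD, cut at about 70% in these data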;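 note: 0% = DMSO with NR2E3 transfected cells and 100% = cells lacking NR2E3 construct; higher means lower luciferase signal from less NR2E3 corepressor binding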
GalR3 antagonist – GalR3 antagonists in HEK293 cells, primary screen, cell-based, fluorescence readout; Galanin receptor type 3 (Homo sapiens), O60755; HEK293 GalR3-CNG cAMP membrane potential fluorescence; galR3 body fused to GalR1 C-terminus; inhibition, % at 3 µM; 360,000 compounds, 0.44% hits;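 active = inhibition above the screen-wide average plus 3 SD, cut at about 13% in these data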;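 note: forskolin and galanin both at EC90 stimulate the cells; cAMP rise reported by CNG channel membrane potential dye signal; 0% = forskolin plus galanin with DMSO and 100% = forskolin alone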
NR2E3 ag-2 – inhibitors of NR2E3-RetCOR corepressor binding, primary screen, NR2E3 agonist project, biochemical, TR-FRET, GST-NR2E3, biotin-RetCOR. 1536-well. inhibition of corepressor binding, % at 4.78 µM. 320,000 compounds, 0.12% hits. Photoreceptor-specific nuclear receptor (Homo sapiens), Q9Y5X4;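 active = percent inhibition above the cutoff of mean plus 3 SD of all tested compounds, set per screening campaign, cut at about 20% in these data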;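 note: 0% = DMSO wells and 100% = biotin wells as full block of FRET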
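system = GST-tagged NR2E3 plus biotinylated RetCOR corepressor | input = 1.35 nM GST-NR2E3 | also added = 7 nM biotin-RetCOR | schedule = 5 h incubation at 4 °C | measured by = TR-FRET with europium anti-GST and streptavidin-D2, 340 nm excitation | read-out = percent loss of FRET ratio relative to control wells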
NR2E3 ag confirm – NR2E3 agonist confirmation in cells, cell-based, luminescence, CHO-S two-hybrid | shares compounds with NR2E3 ag-1 | CHO-S mammalian two-hybrid NR2E3-NCOR, luciferase luminescence | inhibition, % at 3.98 µM | 2,300 compounds, 51% hits;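 active = average inhibition above a cutoff equal to the mean inhibition of all tested compounds plus one SD, cut at about 70% in these data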;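 note: 0% = DMSO in NR2E3 cells and 100% = DMSO in cells lacking NR2E3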
VP16 counter – GAL4-VP16 reporter modulators, confirmation, counter-screen for NR2E3 agonist project, cell-based, luminescence, CHO-S, high throughput. shares compounds with NR2E3 ag-1. CHO-S GAL4-VP16 luciferase reporter. inhibition, % at 3.98 µM. 2,300 compounds, 29% hits. AID 624379, 2012;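 active = mean inhibition above a cutoff equal to the average over all tested compounds plus one standard deviation, cut at about 70% in these data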;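 note: luciferase from a UAS reporter driven by GAL4-VP16 transactivation; 0% = DMSO with VP16-transfected cells and 100% = DMSO with cells lacking VP16; higher means less reporter light so more repression of VP16 activity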
GalR3 antag conf – GalR3 antagonist hit confirmation, cell-based, fluorescence, triplicate | shares compounds with GalR3 antagonist | HEK293 GalR3 CNG cAMP biosensor, membrane potential fluorescence; galR3 fused to GalR1 carboxy tail; challenged with forskolin and galanin at EC90 | inhibition, % at 3 µM | 1,600 compounds, 59% hits;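 active = inhibition above the primary screen's cutoff, the mean inhibition of all screened compounds plus 3 SD, cut at about 13% in these data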;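 note: 0% = forskolin plus galanin and 100% = forskolin alone with DMSO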
CNG parental – nonspecific cAMP agonists in parental HEK-CNG cells, counter-screen for GalR3 antagonist project, cell-based, fluorescence, high throughput | shares compounds with GalR3 antagonist | HEK293-CNG parental cells, cAMP membrane potential fluorescence; normalised: DMSO wells 0%, forskolin wells 100% | activation, % at 3 µM | 1,600 compounds, 10% hits; in the data active = activation above about 1.3%
Starred values were filed as active, the others as inactive; · = no result shown; ! = not confirmed by another sample.

SMILES	NR1D1 modulator	PG9 binder	NR2E3 ag-1	GalR3 antagonist	NR2E3 ag-2	NR2E3 ag confirm	VP16 counter	GalR3 antag conf	CNG parental
COCCCN1C(=O)[C@H](CC(=O)N2CCSCC2)[C@]2(C(=O)OC)CCCCC=C12	9.6	·	·	·	·	·	·	·	·
O=C1CN(C(=O)COC(=O)c2cccs2)c2ccccc2N1	-3.4	1.5	-9.3	-3.2	-0.4	·	·	·	·
Cc1ccc(C(=O)Nc2cccc(-c3cnc4ccccc4n3)c2)cc1	-1.7	0.3	-28.9	-11.8	5.5	·	·	·	·
COC(=O)C1CCCCN1C(=O)c1cc(COc2cccc3cnccc23)on1 (centres undefined)	0.5	-1.3	101.9*	106.2*	3.4	94.6*	87.8*	107.0*	-0.2
O=[N+]([O-])c1ccc(Oc2ccc(N=C=S)cc2)cc1	0.9	·	·	·	·	·	·	·	·
O=C(O)CCSc1nc2ccccc2s1	3.5	1.1	53.6	-5.9	2.3	52.7	66.6	·	·
O=S(=O)(/N=C(\c1ccccc1)N1CCOCC1)c1cccs1	-6.0	0.1	-24.0	-2.1	3.3	·	·	·	·
O=C(c1cccc(S(=O)(=O)N2CCN(c3ccc(F)cc3)CC2)c1)N1CCCC(C(F)(F)F)C1 (centres undefined)	-0.2	1.7	88.8*	99.0*	-4.1	97.3*	82.3*	94.7*	-0.8
COc1cccc(C(C)(O)c2nc(-c3ccc(N(C)C)cc3)cs2)c1 (centres undefined)	9.6	-0.2	72.9*	95.8*	·	82.6*	59.8	101.4*	-0.7
CN(Cc1ccc(Cl)c(Cl)c1)C(=O)c1cccc(S(=O)(=O)N2CCN(Cc3ccccc3)CC2)c1	-0.3	1.6	58.7	-7.3	-4.7	63.3	52.2	·	·
COc1ccc(CCNc2ncnc3sc(C)cc23)cc1OC	4.8	0.1	87.9*	85.7*	·	99.2*	91.8*	109.8*	-0.3
COc1cc(N)c(C(O)c2nccc3cc(OC)c(OC)cc23)cc1OC (centres undefined)	1.9	-2.0	-4.4	-9.5	1.4	·	·	·	·
c1ccc(CNc2ncnc3ccccc23)cc1	-1.4	-2.2	79.9*!	92.7*	-0.4	72.4*	71.1*	85.6*	0.3
CC(C)=CCC/C(C)=C/CN1C(=O)N(c2ccc(F)cc2)[C@H]2C[C@@H](c3ccccc3)[C@@H](C)[C@@H](C(=O)N3CCOCC3)C[C@H]21	11.8	-0.8	·	-4.1	·	·	·	·	·
NC(=O)c1c(-c2ccc(Cl)cc2Cl)csc1NC(=O)Cc1ccccc1	1.9	-2.6	56.0	95.1*	-2.7	64.2	61.5	113.4*	-1.1
CCNc1nc2c(c(=O)n(C)c(=O)n2C)n1Cc1ccc(Cl)cc1	-8.2	0.2	57.0	21.5*	-0.4	78.5*	55.9	71.4*	0.1
CC1=C[C@]2(CN(CC3CC3)C3=N[C@H](c4ccccc4)CC(=O)N32)n2c(=O)n(-c3ccccc3)c(=O)n2C1	-3.4	·	·	·	·	·	·	·	·
O=C1c2ccccc2NC(c2ccc(Cl)cc2Cl)N1O (centres undefined)	-1.6	-2.0	-9.9	-1.5	3.9	·	·	·	·
CCOC(=O)CC1CCCCN1C(=O)c1cc(COc2cccc3cnccc23)on1 (centres undefined)	-3.1	-2.7	100.9*	103.6*	-1.8	91.5*	88.5*	110.6*	-0.5
C=CCSc1nsc(NC(=O)Nc2ccc(F)cc2)n1	-1.6	-1.5	93.4*	68.7*	4.3	100.3*	87.8*	39.8*	0.3
CC(O)CC(=O)OC[C@]12CC[C@H]3[C@@](C)(CC[C@H]4C(C)(C)CCC[C@]34C)[C@@H]1CC(C1=CC(=O)OC1O)O2 (some centres undefined)	-2.1	-0.1	66.9	23.2*	·	65.8	24.0	21.9*	1.1
COc1ccc(-c2coc3c(C(=O)NCc4ccc(OC)c(OC)c4)cccc23)c(C)c1	-6.5	-0.6	91.3*	88.6*	·	95.1*	82.3*	103.6*	0.1
Oc1ccc2ccccc2c1C=NN1CCN(Cc2ccc(Cl)cc2)CC1	2.5	·	·	·	·	·	·	·	·
Cc1ccc(CCNc2ncnc(Cl)c2N)cc1	0.0	0.5	78.0*	103.9*	·	92.0*	74.5*	104.1*	-0.1
O=C(c1cc2sccc2n1Cc1ccc(F)cc1)N1CCN(c2nc3ccccc3s2)CC1	0.8	2.4	73.9*	17.4*	2.0	91.9*	63.7	73.4*	0.8
SMILES	NR1D1 modulator	PG9 binder	NR2E3 ag-1	GalR3 antagonist	NR2E3 ag-2	NR2E3 ag confirm	VP16 counter	GalR3 antag conf	CNG parental
CC(Nc1ncnc2sccc12)c1ccccc1 (centres undefined)	-2.9	0.1	106.4*	93.7*	-2.1	97.4*	86.3*	105.2*	0.3
COc1ccc(/C(C)=N/NC(=S)NCCc2ccccc2)cc1	0.2	0.0	70.1	-2.0	1.1	1.6	1.0	·	·
COC(=O)N/N=C(\C)c1ccc(Br)cc1	0.8	-2.4	-39.4	-2.5	3.9	·	·	·	·
FC(F)(F)c1cnc(NNC(=S)Nc2ccccc2Cl)c(Cl)c1	0.9	0.0	52.5	55.0*	6.4	65.6	65.9	4.4	0.5
Cc1ccc(NC(=S)NCCC(c2ccccc2)c2ccccc2)c(C)c1	2.2	1.7	36.0	-3.6	-1.7	·	·	·	·
CCc1cc2c(-c3ccccc3)cc(=O)oc2c(CN2CCOCC2)c1O	7.2	-1.9	-18.8	-3.1	4.5	·	·	·	·
Cc1cccc(NC(=S)NNc2ncc(C(F)(F)F)cc2Cl)c1	5.6	-4.5	-15.8	0.2	1.3	·	·	·	·
C[C@@H]1COc2cc(Br)ccc2S(=O)(=O)N1Cc1cn(Cc2ccc(Br)cc2)nn1	4.8	·	·	·	·	·	·	·	·
C/C(=N\NC(=S)NCCc1ccccc1)c1cccc(Br)c1	14.4	-0.8	26.6	1.5	-1.9	·	·	·	·
